According to ChEMBL document CHEMBL2034843, “3α-Hydroxymasticadienonic acid as an antiproliferative agent that impairs mitochondrial functions” (J Nat Prod, 2012):
Activity calls are given as the source filed them. No cut-off for these calls is given here.

Tests used:
Rattus norvegicus [1] = organism: Rattus norvegicus; experiment: Induction of mitochondrial dysfunction in rat liver mitochondria assessed as cytochrome c release at 100 uM after 15 mins by Western blot analysis; format: functional
In short: (§1)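 Mitochondria (1 mg protein/mL) held 15 min at 20 °C in standard succinate/rotenone medium with or without Ca2+, then centrifuged 13000g, 10 min, 4 °C. Supernatants concentrated, resolved by SDS-PAGE (15% for cyt c, 10% for AIF) and immunoblotted with mouse anti-cyt c or rabbit anti-AIF.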

Rattus norvegicus [2] = organism: Rattus norvegicus; experiment: Induction of mitochondrial dysfunction in rat liver mitochondria assessed as decrease in mitochondrial redox level at 100 uM after 15 mins by absorption spectrophotometric analysis in presence of 50 uM Ca2+; format: functional; set-up: scale not given: the % may be the effect or the level left
In short: (§2)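 Mitochondrial protein thiol oxidation assayed per Santos et al. after 15 min incubation of rat liver mitochondria (1 mg protein/mL, 20 °C, succinate/rotenone standard medium). Results as % reduced thiols, mean ± SD, four independent experiments.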

Rattus norvegicus [3] = organism: Rattus norvegicus; experiment: Induction of mitochondrial dysfunction in rat liver mitochondria assessed as increase in colloid-osmotic swelling at 10 to 100 uM by spectrophotometric analysis; format: functional
In short: (§3)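 Absorbance change at 540 nm of rat liver mitochondrial suspensions (1 mg protein/mL, 20 °C, succinate/rotenone energized, 250 mM sucrose, 10 mM HEPES pH 7.4, 1 mM phosphate); a fall in absorbance taken as swelling. Ca2+ at 50, 70 or 90 μM as specified, or omitted. Runs repeated at least four times.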

Rattus norvegicus [4] = organism: Rattus norvegicus; experiment: Induction of mitochondrial dysfunction in rat liver mitochondria assessed as cytochrome c release at 10 uM after 15 mins by Western blot analysis; format: functional; in short: as §1
Rattus norvegicus [5] = organism: Rattus norvegicus; experiment: Induction of mitochondrial dysfunction in rat liver mitochondria assessed as increase in colloid-osmotic swelling at 10 uM by spectrophotometric analysis in presence of 50 uM Ca2+ and Ca2+ transport inhibitor ruthedium red; format: functional
In short: (§4)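 Swelling read as the 540 nm absorbance decrease in succinate-energized rat liver mitochondria (1 mg protein/mL, 20 °C, pH 7.4 sucrose/HEPES medium) with 50 μM Ca2+. Added agents where indicated: 1 μM CsA, 5 μM bongkrekic acid, 1 mM ADP, 2 μM ruthenium red, 10 μM NEM, 1 mM DTE. At least five repeats.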

Rattus norvegicus [6] = organism: Rattus norvegicus; experiment: Induction of mitochondrial dysfunction in rat liver mitochondria assessed as increase in colloid-osmotic swelling at 10 uM by spectrophotometric analysis in presence of 50 uM Ca2+ and cyclosporin A; format: functional; in short: as §4
Rattus norvegicus [7] = organism: Rattus norvegicus; experiment: Induction of mitochondrial dysfunction in rat liver mitochondria assessed as increase in colloid-osmotic swelling at 10 uM by spectrophotometric analysis in presence of 50 uM Ca2+ and AdNT; format: functional; in short: as §4
Rattus norvegicus [8] = organism: Rattus norvegicus; experiment: Induction of mitochondrial dysfunction in rat liver mitochondria assessed as Ca2+ accumulation at 10 uM after 1 to 2 mins by spectrophotometric analysis; format: functional
In short: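 Ca2+ movements in rat liver mitochondria (1 mg protein/mL, 20 °C, succinate/rotenone medium) exposed to 70 μM Ca2+; Ca2+ in mitochondrial pellets measured by atomic absorption spectroscopy, uptake expressed per mg protein.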

Rattus norvegicus [9] = organism: Rattus norvegicus; experiment: Hepatoprotective activity in rat liver assessed as increase in mitochondrial membrane potential at 100 uM by spectrophotometric analysis in presence of 50 uM Ca2+; format: functional; details: Mitochondria
In short: (§5)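 Membrane potential (ΔΨ) derived from TPP+ distribution across the inner membrane, measured with a TPP+-selective electrode. Ca2+ 50 μM where indicated; cyclosporin A 1 μM where indicated.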

Rattus norvegicus [10] = organism: Rattus norvegicus; experiment: Induction of mitochondrial dysfunction in rat liver mitochondria assessed as increase in colloid-osmotic swelling at 100 uM by spectrophotometric analysis in presence of 50 uM Ca2+; format: functional; in short: as §3
Rattus norvegicus [11] = organism: Rattus norvegicus; experiment: Induction of mitochondrial dysfunction in rat liver mitochondria assessed as decrease in membrane potential at 1 uM by spectrophotometric analysis in presence of 50 uM Ca2+; format: functional; details: in the assay text read “TPP+-selective electrode” for “spectrophotometric analysis”, TDE = time-dependent effect; in short: as §5
Rattus norvegicus [12] = organism: Rattus norvegicus; experiment: Induction of mitochondrial bioenergetics dysfunction in rat liver mitochondria assessed as decrease in respiratory control index at 50 uM by using clark electrode; format: functional
In short: (§6)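 Isolated rat liver mitochondria (1 mg protein/mL), 20 °C, sucrose/HEPES pH 7.4 medium with 5 mM succinate plus 1.25 μM rotenone and 1 mM phosphate. O2 uptake followed with a Clark electrode; 300 μM ADP added to start state 3. RCI = V3/V4 (state 3 over state 4 rate). Five experiments.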

Rattus norvegicus [13] = organism: Rattus norvegicus; experiment: Induction of mitochondrial dysfunction in Ca2+-stimulated rat liver mitochondria assessed as decrease in mitochondrial redox level at 10 uM after 15 mins by absorption spectrophotometric analysis in presence of cyclosporin A; format: functional; in short: as §2
Rattus norvegicus [14] = organism: Rattus norvegicus; experiment: Induction of mitochondrial bioenergetics dysfunction in rat liver mitochondria assessed as decrease in respiratory control index at 10 uM by using clark electrode; format: functional; in short: as §6
Rattus norvegicus [15] = organism: Rattus norvegicus; experiment: Induction of mitochondrial dysfunction in rat liver mitochondria assessed as increase in mitochondrial swelling at < 20 uM by spectrophotometric analysis in presence of 70 uM Ca2+; format: functional; in short: as §3
Rattus norvegicus [16] = organism: Rattus norvegicus; experiment: Induction of mitochondrial dysfunction in rat liver mitochondria assessed as cytochrome c release at 100 uM after 15 mins by Western blot analysis in presence of Ca2+; format: functional; in short: as §1
Rattus norvegicus [17] = organism: Rattus norvegicus; experiment: Induction of mitochondrial dysfunction in rat liver mitochondria assessed as increase in colloid-osmotic swelling at 10 uM by spectrophotometric analysis in presence of 50 uM Ca2+ and N-ethylmaleimide; format: functional; in short: as §4
HepG2 = experiment: Cytotoxicity against human HepG2 cells after 72 hrs by trypan blue assay; format: functional, cell-based; details: HepG2, 72 h
In short: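 Cells seeded at 4 × 10^4 per well, grown 24 h, then given fresh medium with a range of concentrations and kept a further 72 h at 37 °C in 5% CO2. Viability was read by trypan blue count. IC50 is the concentration giving 50% fewer cells than control cultures, as mean ± SD of at least four experiments. HeLa were grown in F-12 with 10% heat-inactivated FCS; A-431 and HepG2 in DMEM with 10% FBS.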

Rattus norvegicus [18] = organism: Rattus norvegicus; experiment: Induction of mitochondrial dysfunction in rat liver mitochondria assessed as decrease in mitochondrial redox level at 100 uM after 15 mins by absorption spectrophotometric analysis; format: functional; set-up: scale not given: the % may be the effect or the level left; in short: as §2
Rattus norvegicus [19] = organism: Rattus norvegicus; experiment: Induction of mitochondrial dysfunction in rat liver mitochondria assessed as decrease in mitochondrial redox level at 10 uM after 15 mins by absorption spectrophotometric analysis; format: functional; set-up: scale not given: the % may be the effect or the level left; in short: as §2
Rattus norvegicus [20] = organism: Rattus norvegicus; experiment: Induction of mitochondrial dysfunction in rat liver mitochondria assessed as decrease in membrane potential at 5 uM by spectrophotometric analysis in presence of 50 uM Ca2+; format: functional; details: TDE = time-dependent effect; in short: as §5
Rattus norvegicus [21] = organism: Rattus norvegicus; experiment: Induction of mitochondrial dysfunction in Ca2+-stimulated rat liver mitochondria assessed as decrease in mitochondrial redox level at 10 uM after 15 mins by absorption spectrophotometric analysis in presence of N-ethylmaleimide; format: functional; in short: as §2
Rattus norvegicus [22] = organism: Rattus norvegicus; experiment: Induction of mitochondrial dysfunction in rat liver mitochondria assessed as increase in colloid-osmotic swelling at 10 uM by spectrophotometric analysis in presence of 50 uM Ca2+ and ADP; format: functional; in short: as §4
Rattus norvegicus [23] = organism: Rattus norvegicus; experiment: Hepatoprotective activity in rat liver assessed as inhibition of colloid-osmotic mitochondrial swelling at 100 uM by spectrophotometric analysis in presence of 90 uM Ca2+; format: functional; details: Mitochondria; in short: as §3
Rattus norvegicus [24] = organism: Rattus norvegicus; experiment: Induction of mitochondrial bioenergetics dysfunction in ADP-stimulated rat liver mitochondria assessed as decrease in oxygen consumption at 10 to 50 uM by using clark electrode; format: functional; in short: as §6
Rattus norvegicus [25] = organism: Rattus norvegicus; experiment: Induction of mitochondrial dysfunction in rat liver mitochondria assessed as apoptosis inducing factor release at 100 uM after 15 mins by Western blot analysis in presence of Ca2+; format: functional; in short: as §1

In the case of `C/C(=C/CC[C@H](C)[C@@H]1CC[C@]2(C)C3=CC[C@H]4C(C)(C)[C@H](O)CC[C@]4(C)[C@H]3CC[C@@]12C)C(=O)O`, the Activity (Rattus norvegicus [1]) is reported as “inactive”, the Activity (Rattus norvegicus [2]) is reported as 25% and the Activity (Rattus norvegicus [3]) is reported as “inactive”. The Activity (Rattus norvegicus [4]) was “inactive”, the Activity (Rattus norvegicus [5]) was “inactive” and the Activity (Rattus norvegicus [6]) was “inactive”. For the same compound, the Activity (Rattus norvegicus [7]) was “inactive”, the Activity (Rattus norvegicus [8]) was “inactive” and the Activity (Rattus norvegicus [9]) was “Active”. The Activity (Rattus norvegicus [10]) was “Active”, the Activity (Rattus norvegicus [11]) was “tde” and the Activity (Rattus norvegicus [12]) was “Active”. The Activity (Rattus norvegicus [13]) was “inactive”, the Activity (Rattus norvegicus [14]) was “Active” and the Activity (Rattus norvegicus [15]) was “Active”. For the same compound, the Activity (Rattus norvegicus [16]) was “inactive”, the Activity (Rattus norvegicus [17]) was “inactive” and the IC50 (HepG2) was 20.1 µM. The Activity (Rattus norvegicus [18]) was 25%, the Activity (Rattus norvegicus [19]) was 20% and the Activity (Rattus norvegicus [20]) was “tde”. The Activity (Rattus norvegicus [21]) was “inactive”, the Activity (Rattus norvegicus [22]) was “inactive” and the inhibition (Rattus norvegicus [23]) was “Active”. For the same compound, the Activity (Rattus norvegicus [24]) was “Active” and the Activity (Rattus norvegicus [25]) was “inactive”.
